bovine MsrA act = bovine methionine sulfoxide reductase A activation. purified bovine MsrA, absorbance read-out. activation, % at 10.6 µM. 360,000 compounds, 0.3% hits. AID 602163; in the data active = activation above about 7.5%;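 note: 0% = vehicle and 100% = reference activator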
ASAP1 inh = blocks human ASAP1-stimulated Arf1 GTP hydrolysis. Q9ULH1. GDP FP detection. inhibition, % at 16.5 µM. 360,000 compounds, 0.19% hits; in the data active = inhibition above about 25%;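 note: 0% = vehicle with enzyme and substrate and 100% = no enzyme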
MsrA inhibitor = bovine MsrA inhibition; purified bovine MsrA, absorbance read-out; inhibition, % at 15.5 µM; 360,000 compounds, 0.75% hits; AID 651718; in the data active = inhibition above about 4.5%;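 note: 0% = vehicle wells with enzyme and 100% = reference inhibitor wells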
HGIII-sPLA2 inh = Blocks human group III sPLA2 activity; AID 743126; 370,000 compounds, 0.56% hits; inhibition, % at 12.2 µM; Q9NZ20; QFRET BODIPY PC-A2 liposome hydrolysis, fluorescence;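 active = inhibition above mean plus 3 SD of compounds lying within the high and low control bounds, cut at about 19% in these data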;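 note: 0% = median of test compound wells and 100% = no enzyme DMSO wells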
Target sequence (Q9NZ20 whole entry, looked up): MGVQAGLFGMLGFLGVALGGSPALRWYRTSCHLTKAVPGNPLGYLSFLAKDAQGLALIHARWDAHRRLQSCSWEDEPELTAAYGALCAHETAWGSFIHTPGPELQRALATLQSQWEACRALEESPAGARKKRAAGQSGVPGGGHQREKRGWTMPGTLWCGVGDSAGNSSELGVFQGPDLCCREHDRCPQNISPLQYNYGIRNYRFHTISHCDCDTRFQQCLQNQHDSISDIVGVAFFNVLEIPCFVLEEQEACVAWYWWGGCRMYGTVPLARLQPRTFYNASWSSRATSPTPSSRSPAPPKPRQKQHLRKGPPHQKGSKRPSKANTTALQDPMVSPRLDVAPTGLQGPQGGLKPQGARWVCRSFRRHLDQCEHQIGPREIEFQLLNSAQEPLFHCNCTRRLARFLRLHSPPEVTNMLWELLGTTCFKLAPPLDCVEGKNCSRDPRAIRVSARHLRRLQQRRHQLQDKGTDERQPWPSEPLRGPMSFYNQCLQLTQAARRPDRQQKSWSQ
ARFGAP1 inh = inhibits rat ARF GTPase activating protein 1 | Arfgap1-stimulated ARF1 GTP hydrolysis, GDP FP detection | AID 651572 | inhibition, % at 16.5 µM | 360,000 compounds, 0.26% hits;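 active = inhibition above a per-plate limit, mean inhibition of low control wells plus 3 SD, cut at about 25% in these data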;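 note: 0% = DMSO wells with enzyme and 100% = wells lacking Arfgap1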
Target sequence (Q62848 1-136 limits assumed): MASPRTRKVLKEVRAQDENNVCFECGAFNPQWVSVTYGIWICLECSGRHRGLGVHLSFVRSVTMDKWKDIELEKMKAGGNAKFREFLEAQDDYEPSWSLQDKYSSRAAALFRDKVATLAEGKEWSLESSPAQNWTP
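System: truncated rat Arfgap1 GAP domain / Benchmarks: high control wells lacking Arfgap1, low control full reaction with DMSO / Times: compound-enzyme preincubation 20 min, reaction 120 min, detection 60 min, 25 °C / Repeats: one replicate per compound / Also added: human ARF1(Δ1-17)-GTP substrate / Measured by: Tracer-displacement fluorescence polarization with EDTA stop, 620/688 nm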
NR1D1 modulator = modulates human Rev-erb alpha binding to DNA | P20393 | 370,000 compounds, 0.79% hits | AID 1259318 | Rev-erbα–FITC-DNA binding, fluorescence polarization, 90 min | activity, % at 10 µM;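 active = activity above about 14%, limit read from the data; passing the limit was not always enough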;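 note: 0% = DMSO wells with 35 nM protein and 100% = DMSO wells with 750 nM protein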
NR1D1 mod conf = confirmation of modulators of human Rev-erb alpha DNA binding; activation, % at 25 µM; shares compounds with NR1D1 modulator; 3,000 compounds, 61% hits; Rev-erb alpha FITC-DNA binding, fluorescence polarization, 90 min;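 active = activation at or above a set limit, or at least 3 SD above the negative control mean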;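 note: 0% = 35 nM protein with DMSO and 100% = 750 nM protein high control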
RORg DNA counter = counter-screen for Rev-erb alpha modulators: RORgamma DNA binding; 910 compounds, 8% hits; shares compounds with NR1D1 modulator; IC50, µM; AID 1259320; purified RORgamma protein-FITC-DNA binding, fluorescence polarization;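 active = Compounds whose fitted half-maximal concentration for disrupting protein-DNA binding is below 10 micromolar; the record names Rev-erb in its text, so the target is in doubt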
Starred values were filed as active, the others as inactive; i = inactive; x = no result given. Rows were chosen to be rich in hits. Some 2.7% of all compounds tested hit in one or more screens of this group.

SMILES | bovine MsrA act | ASAP1 inh | MsrA inhibitor | HGIII-sPLA2 inh | ARFGAP1 inh | NR1D1 modulator | NR1D1 mod conf | others
Cc1c(C(=O)NC2CCCCC2)sc2ncnc(N3CCN(c4ccccc4)CC3)c12 | -1 | -7 | 1 | 7 | 7 | 39* | 16
COc1cc2[nH]c(=S)nc(NCCc3ccc(C)cc3)c2cc1OC | -4 | -8 | 0 | 10 | -3 | 76* | 52* | RORg DNA counter=4*
CCCn1c(/C=C/c2cc[n+](C)cc2)nc2ccccc21 | -1 | 5 | 2 | 2 | -3 | -7 | x
CS(=O)(=O)c1ccc2nc(NC(=O)c3cc(-c4ccccc4)nn3-c3ccccc3)sc2c1 | -9 | -14 | 1 | 6 | 8 | 42* | 19*
COc1cccc(C(=O)N/N=c2/oc3ccccc3cc2C(N)=O)c1 | -2 | 1 | 2 | 3 | -8 | 14* | 0
COc1cccc(-c2cnc3c(NC(C)=O)cc(-c4ccc(C(=O)NC5CC5)cc4)cn23)c1 | 5 | 21 | -1 | -5 | 9 | -3 | x
COC(=O)[C@]12C[C@H](CC(=O)N3CCC(c4ccccc4)CC3)C(=O)N(Cc3cccc4ccccc34)C1=C[C@H](COCc1ccccc1)O[C@@H]2C | x | x | x | -3 | x | 2 | x
O=C(NCCc1c[nH]c2ccccc12)OCc1cn(Cc2ccc(F)cc2F)nn1 | x | x | x | -70 | x | -2 | x
COc1ccc(Cc2c(C(C)(C)C)nc3c(C)cc(Br)cn23)c(C)c1 | -6 | 17 | 1 | -48 | 20 | 2 | x
COCCCNC(=O)c1c[nH]c2ccc(S(=O)(=O)N3CCC4(CC3)OCCO4)cc2c1=O | -1 | -4 | 0 | 2 | -8 | 4 | x
O=C(O)CN(CCN(CC(=O)O)CC(=O)O)CC(=O)O | x | x | x | x | x | 50* | 3
C[C@@H]1CC2C3CCC4=CC(=O)C=C[C@]4(C)[C@@]3(F)[C@@H](O)C[C@]2(C)[C@@]1(O)C(=O)COP(=O)(O)O (stereo partly drawn) | x | x | x | x | x | -7 | x
CCC(=O)c1ccc(OCc2ccc(C(=O)c3ccccc3)cc2)cc1 | -1 | 0 | -1 | -4 | 4 | 70* | 149* | RORg DNA counter=>40
O=C1c2cccc3cc([N+](=O)[O-])cc(c23)C(=O)N1CCN1CCCC1 | 3 | -15 | 1 | 1 | 11 | -34 | x
Cc1cc(-c2ccccc2)[nH]c(=O)c1S(=O)(=O)c1ccc(Cl)cc1 | -2 | -9 | -1 | 0 | 4 | 51* | 21*
O=[N+]([O-])c1ccc(N/N=C/c2sc(N3CCOCC3)nc2-c2ccccc2)c(S(=O)(=O)Nc2ccccc2Cl)c1 | -4 | -4 | 0 | 0 | 9 | 24* | 2
CCCOc1ccc(F)cc1-c1cc(C(=O)Nc2ccccc2)[nH]n1 | -1 | 3 | -1 | -4 | 8 | 21* | -7
Cc1cc(NC(=O)c2ccccc2F)nc2c1c(=O)oc1ccccc12 | -2 | 10 | 2 | 6 | 5 | 32* | 5
C=CS(=O)(=O)N(Cc1ccc(F)cc1)C(=C)C(=O)OC | x | x | x | 19 | x | -8 | x
CC(=O)Nc1ccc(-c2cc(-c3ccc(NC(C)=O)cc3)nc(-c3ccc(NC(C)=O)cc3)n2)cc1 | -3 | 1 | 1 | -5 | 7 | 52* | 35*
COc1ccccc1OCC(=O)NNC(=S)NC(=O)c1ccco1 | 1 | 5 | 1 | 2 | 6 | -6 | x
CCOc1ccc(C2=CS/C(=C(\C#N)c3nnc4n3CCCCC4)N2CC)cc1 | -4 | 4 | 3 | 3 | 15 | 6 | x
O=C1[C@@H](C2CCCCC2)[C@@H]2c3ccccc3C=NN2[C@@H]2c3ccccc3C=NN12 | x | x | x | -2 | x | -10 | x
Cc1cnc(N)c2c(=O)oc3ccccc3c12 | -3 | -12 | 0 | -1 | -7 | -8 | x
COc1ccccc1N=Nc1nc(-c2ccccc2)c(-c2ccccc2)[nH]1 | -3 | 9 | -1 | 16 | 3 | 35* | 41* | RORg DNA counter=1.1*
SMILES | bovine MsrA act | ASAP1 inh | MsrA inhibitor | HGIII-sPLA2 inh | ARFGAP1 inh | NR1D1 modulator | NR1D1 mod conf | others
C=CCN1[C@H](CC(C)C)COc2cccc(N3CCSCC3)c2S1(=O)=O | x | x | x | 4 | x | 2 | x
O=C(NCc1cccs1)C1C(=O)Nc2ccccc2C(=O)N1C1CCCC1 (stereo not drawn) | x | 0 | 0 | -1 | 3 | 5 | x
CC(C)c1[nH]nc2c1C(c1ccc3c(c1)OCO3)NC2=O (stereo not drawn) | x | -5 | -2 | 5 | 18 | 22* | -5
O=C(CN1C(=O)C2(OCCCO2)c2ccccc21)NCc1ccc2ccccc2c1 | x | x | x | -15 | x | 3 | x
CC(=O)CC[C@H]1CC[C@]2(CCCN(Cc3nccn3C)C2)O1 | x | x | x | 9 | x | -5 | x
COC(=O)C[C@H]1CC[C@@H]2[C@@H](COc3ccc(NC(=O)Nc4ccccc4OC)cc3C(=O)N2C)O1 | x | x | x | -4 | x | 3 | x
O=C(Cn1c(=O)c(=O)n(Cc2ccccc2)c2ccc(Cl)cc21)Nc1cccc(F)c1 | -3 | 8 | 0 | 9 | -2 | 44* | 24*
Cc1ccc(C(=O)COC(=O)c2ccc3c(c2)C(=O)N(c2cccc4ncccc24)C3=O)cc1 | -12 | -3 | 0 | 3 | -9 | -8 | x
OC[C@@H]1CN(Cc2ccc(-c3ccccc3)cc2)C[C@H](n2cnc3c(NCc4ccco4)ncnc32)O1 | -8 | 13 | 0 | -45 | -7 | 0 | x
Cc1ccc(NC(=S)/N=C(\N)Nc2nc(C)c3cc(C)c(C)cc3n2)cc1C | -2 | -4 | 0 | -3 | 6 | 27* | -1
CC(C)C(=O)N1CCC(Oc2cccnc2)CC1 | x | x | x | 9 | x | -9 | x
O=C(NCc1cc(Cl)cc(Cl)c1)c1csc(COCCO)n1 | 1 | 17 | 1 | 1 | -16 | -3 | x
O=C(Nc1nc(-c2cc3ccccc3oc2=O)cs1)c1ccc(Br)o1 | -6 | 9 | -1 | 5 | 7 | 54* | 31*
O=c1ccc(-c2ccc([N+](=O)[O-])cc2)nn1-c1ccccc1 | -3 | -3 | 0 | -5 | 7 | 2 | x
Clc1ccccc1CN1CCSCC1 | 0 | -8 | 0 | 3 | -5 | 0 | x

Source: PubChem
